Source: PubChem BioAssay AID489030 (Sanford-Burnham Center for Chemical Genomics, 2010)
The whole screen tested about 330,000 compounds, of which about 2,400 (0.73%) were called active. Only a selection was taken, and actives are over-represented in it overall. Values without a mark were called inactive. The calls were made as follows: active = inhibition of at least 40% at 20 µM; inactive = the rest.

Each compound was assayed against Apoptotic protease-activating factor 1 (Homo sapiens) (UniProt O14727) (assay: inhibitors of human Apaf-1 apoptosome, primary screen, biochemical, DEVD-Rh110 fluorescence, uHTS (AID 489030;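 also: plate controls were DMSO wells for no effect and DEVD-CHO caspase inhibitor wells for full effect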)). Settings: reconstituted apoptosome caspase-3 activity, at 20 µM, hits give high values.
Apoptotic protease-activating factor 1 (Homo sapiens), sequence (O14727 whole entry, looked up): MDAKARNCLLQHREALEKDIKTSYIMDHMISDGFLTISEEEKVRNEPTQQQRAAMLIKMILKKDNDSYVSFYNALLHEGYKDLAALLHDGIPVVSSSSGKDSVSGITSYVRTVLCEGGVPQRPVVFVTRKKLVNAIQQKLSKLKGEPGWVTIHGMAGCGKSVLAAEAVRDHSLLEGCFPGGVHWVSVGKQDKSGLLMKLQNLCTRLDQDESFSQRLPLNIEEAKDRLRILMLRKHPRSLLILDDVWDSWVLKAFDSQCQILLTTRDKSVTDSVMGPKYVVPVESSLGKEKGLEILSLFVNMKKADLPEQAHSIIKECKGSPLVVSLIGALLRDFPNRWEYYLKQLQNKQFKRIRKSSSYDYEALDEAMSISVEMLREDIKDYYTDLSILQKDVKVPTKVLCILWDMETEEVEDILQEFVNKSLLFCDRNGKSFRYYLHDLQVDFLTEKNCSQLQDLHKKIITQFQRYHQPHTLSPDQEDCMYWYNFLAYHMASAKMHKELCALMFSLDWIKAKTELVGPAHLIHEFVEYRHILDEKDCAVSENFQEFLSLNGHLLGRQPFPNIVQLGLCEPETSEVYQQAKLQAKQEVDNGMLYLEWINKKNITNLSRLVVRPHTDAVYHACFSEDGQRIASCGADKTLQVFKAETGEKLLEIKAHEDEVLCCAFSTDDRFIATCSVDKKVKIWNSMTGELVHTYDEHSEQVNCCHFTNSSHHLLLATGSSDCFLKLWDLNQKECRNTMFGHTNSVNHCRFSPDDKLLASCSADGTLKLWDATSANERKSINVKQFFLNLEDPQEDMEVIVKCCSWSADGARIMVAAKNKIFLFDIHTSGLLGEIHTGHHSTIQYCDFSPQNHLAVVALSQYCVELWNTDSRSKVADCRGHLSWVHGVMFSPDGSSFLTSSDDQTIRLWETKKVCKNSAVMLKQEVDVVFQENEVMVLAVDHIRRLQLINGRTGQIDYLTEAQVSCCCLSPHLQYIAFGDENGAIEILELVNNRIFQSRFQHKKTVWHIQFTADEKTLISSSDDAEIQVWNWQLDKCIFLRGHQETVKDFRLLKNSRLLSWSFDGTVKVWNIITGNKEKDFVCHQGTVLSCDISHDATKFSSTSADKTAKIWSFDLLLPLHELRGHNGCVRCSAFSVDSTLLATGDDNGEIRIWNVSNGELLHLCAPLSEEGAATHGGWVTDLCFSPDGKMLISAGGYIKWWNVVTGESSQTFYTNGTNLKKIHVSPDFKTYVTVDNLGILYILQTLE
Method in brief: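 detection = Rh110 fluorescence intensity | test system = biochemical Apaf-1 apoptosome reconstitution | also added = cytochrome c and DEVD-Rh110 substrate | schedule = 30 min plus 50 min, RT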

For `CN1CCN(/N=C2/C(=O)Nc3ccc([N+](=O)[O-])cc32)CC1`, which inhibition is on record?
The inhibition was -6.13%.

`O=C(NCc1ccccc1Cl)C1CCN(c2ncnc3c2nc2n3CCCCC2)CC1` was tested. Which inhibition did it give?
Its inhibition is -6.54%.

`COc1ccccc1C1C(C#N)=C(N)Oc2c1c(-c1ccccc1)nn2-c1ccccc1` (stereo not given) was tested. Which inhibition did it give?
The inhibition was 42.2% (active).

How did the inhibition turn out when `Cc1ccc(S(=O)(=O)N2CCN(C(=O)N3CCOCC3)CC2)c(C)c1` was run?
The inhibition was -7.82%.

For `CN1CCN(c2ccccc2NC(=O)COc2ccc(C3CCCCC3)cc2)CC1`, which inhibition is on record?
Its inhibition is 43.6% (active).

Which inhibition does the source give for `c1ccc(C[C@H]2CNCCN2CCC23CC4CC(CC(C4)C2)C3)cc1` here?
The inhibition was 47.5% (active).

`CC1CCN(C(=O)COC(=O)c2cc(S(=O)(=O)N3CCOCC3)ccc2Cl)CC1` was tested. Which inhibition did it give?
The inhibition was 3.82%.

With `CCn1cc(CN2CCC(C(=O)Nc3cccc(-c4cccc(Cl)c4)c3)CC2)cn1` as the compound, how does the inhibition read?
Its inhibition is 33.8%.

With `Cc1ccc(C)c(Cn2cnc3c(oc4ccccc43)c2=O)c1` as the compound, how does the inhibition read?
Its inhibition is -9.64%.

Which inhibition does the source give for `COc1ccc(NC(=O)CN(Cc2ccccc2)S(C)(=O)=O)cc1OC` here?
Its inhibition is 40.8% (active).

Which inhibition does the source give for `Cn1nnnc1SCC(=O)Nc1cccc(S(=O)(=O)N2CCCCC2)c1` here?
The inhibition was 7.72%.

Which inhibition does the source give for `O=C(CN1CCN(C2CCCCC2)CC1)Nc1ccccc1N1CCCCC1` here?
Its inhibition is 6.34%.

`COCCC(=O)Nc1ccc2c(c1)CN(C(=O)CCOC)CC2` was tested. Which inhibition did it give?
Its inhibition is -12.8%.

Which inhibition does the source give for `Cc1ccc(-n2[nH]c(C)c(/C=N/NC(=O)c3cccc([N+](=O)[O-])c3)c2=O)cc1C` here?
Its inhibition is 25.4%.

How did the inhibition turn out when `O=C(C1CCN(c2nnc(-n3cccc3)s2)CC1)N1CCc2ccccc2C1` was run?
Its inhibition is 6.9%.

How did the inhibition turn out when `CCOC(=O)COn1c(=O)c(-c2ccc(OCC)cc2)[n+]([O-])c2ccccc21` was run?
The inhibition was 9.6%.

For `CCN(C(=O)C1CCCN(c2nc(-c3ccc(OC)cc3)no2)C1)c1ccc(OC)cc1` (stereo not given), which inhibition is on record?
Its inhibition is 12.2%.

Which inhibition does the source give for `CCOc1cc(CNCCN(C)C)c(Cl)cc1OCC(=O)NCCc1ccccc1` here?
The inhibition was 13.1%.

Which inhibition does the source give for `CCCc1c(C)nc2c(Br)cccc2c1Cl` here?
Its inhibition is -2.72%.

For `COc1cc(/C=C2/C(=O)NN(c3cccc(Cl)c3)C2=O)cc(Br)c1O`, which inhibition is on record?
Its inhibition is 5.53%.
